Reference: ChEMBL document CHEMBL4627381, “Licochalcone A Selectively Resensitizes ABCG2-Overexpressing Multidrug-Resistant Cancer Cells to Chemotherapeutic Drugs” (J Nat Prod, 2020)

Experiments:
NCI-H460 [1] = assay: Effect on topotecan-induced cytotoxicity against human H460 cells assessed as fold change in topotecan IC50 at 0.5 uM after 72 hrs by MTT assay relative to topotecan IC50; type: functional
In short: (§1)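 Parental S1 colon and H460 lung cancer cells were exposed for 72 h to a mitoxantrone or topotecan concentration series, with or without modulator at 0.5–3.0 μM, and read by MTT. Fold-reversal is IC50 without modulator divided by IC50 with modulator, taken from dose-response curves of three independent experiments.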

[2] = target: T1, Broad substrate specificity ATP-binding cassette transporter ABCG2 (Homo sapiens, UniProt Q9UNQ0); assay: Reversal of ABCG2 (unknown origin)-mediated multidrug resistance in human H460-MX20 cells assessed as fold change in mitoxantrone IC50 at 2 uM after 72 hrs by MTT assay relative to mitoxantrone IC50; type: cell-based
T1 sequence (Q9UNQ0 whole entry): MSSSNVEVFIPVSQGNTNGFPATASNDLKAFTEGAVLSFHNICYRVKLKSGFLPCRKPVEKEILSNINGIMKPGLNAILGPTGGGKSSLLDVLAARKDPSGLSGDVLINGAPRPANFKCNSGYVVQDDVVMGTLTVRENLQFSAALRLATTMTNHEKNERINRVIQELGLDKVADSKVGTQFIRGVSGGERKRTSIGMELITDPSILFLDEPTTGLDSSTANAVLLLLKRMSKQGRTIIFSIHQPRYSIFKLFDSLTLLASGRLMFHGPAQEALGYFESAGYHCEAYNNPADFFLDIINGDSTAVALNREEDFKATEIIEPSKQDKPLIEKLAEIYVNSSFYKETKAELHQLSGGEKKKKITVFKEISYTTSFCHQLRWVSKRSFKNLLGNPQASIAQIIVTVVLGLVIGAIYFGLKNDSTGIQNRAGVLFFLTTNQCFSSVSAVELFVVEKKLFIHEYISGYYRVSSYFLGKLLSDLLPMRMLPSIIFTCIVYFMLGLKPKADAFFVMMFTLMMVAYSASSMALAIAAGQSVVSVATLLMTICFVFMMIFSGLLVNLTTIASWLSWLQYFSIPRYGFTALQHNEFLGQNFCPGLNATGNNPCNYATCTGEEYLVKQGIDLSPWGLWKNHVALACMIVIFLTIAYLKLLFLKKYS
In short: (§2)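 Cells held drug-free 7 days, seeded at 5000 per well for 24 h, then exposed 72 h to mitoxantrone or topotecan dilutions with DMSO (≤0.5%), LCA 0.5–3.0 μM, or Ko143 1.0 μM. Viability was read by MTT. IC50 came from fitted dose-response curves of three independent experiments. Fold-reversal = IC50 without modulator divided by IC50 with modulator.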

[3] = target: T1, Broad substrate specificity ATP-binding cassette transporter ABCG2; assay: Reversal of human ABCG2-mediated multidrug resistance in HEK293/R482 cells assessed as potentiation of topotecan-induced cytotoxicity after 72 hrs by CCK8 assay; type: cell-based
In short: (§3)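 Cells were seeded at 5000/well for 24 h, then given colchicine, etoposide, mitoxantrone or topotecan ± non-toxic modulator (0.5–3.0 μM) for 72 h, with DMSO up to 0.5%. IC50 came from fitted curves (mean ± SD, three experiments). Fold-reversal = IC50 without modulator ÷ IC50 with modulator.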

GES1 = assay: Cytotoxicity against human GES-1 cells; type: cell-based
[4] = target: T1, Broad substrate specificity ATP-binding cassette transporter ABCG2; assay: Reversal of ABCG2 (unknown origin)-mediated multidrug resistance in human H460-MX20 cells assessed as fold change in topotecan IC50 at 3 uM after 72 hrs by MTT assay relative to topotecan IC50; type: cell-based; in short: as §2
HEK293 [5] = assay: Effect on topotecan-induced cytotoxicity against HEK293 cells assessed as fold change in topotecan IC50 at 3 uM after 72 hrs by CCK8 assay relative to topotecan IC50; type: cell-based; settings: human, hek293, 72 h
In short: (§4)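 Reversal assay in parental pcDNA-HEK293 and transfected HEK293 lines (ABCB1 for colchicine, ABCC1 for etoposide, ABCG2 for mitoxantrone/topotecan). Substrate drug series was given with or without nontoxic modulator (0.5, 1.0, 2.0 or 3.0 μM) for 72 h, with a CCK-8 read-out. Fold-reversal is substrate IC50 without modulator divided by IC50 with modulator. Three independent experiments.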

[6] = target: T1, Broad substrate specificity ATP-binding cassette transporter ABCG2; assay: Reversal of ABCG2 (unknown origin)-mediated multidrug resistance in human H460-MX20 cells assessed as fold change in topotecan IC50 at 0.5 uM after 72 hrs by MTT assay relative to topotecan IC50; type: cell-based; in short: as §2
[7] = target: ATP-dependent translocase ABCB1 (Homo sapiens, UniProt P08183); assay: Reversal of human ABCB1-mediated multidrug resistance in HEK293/MDR19 cells assessed as fold change in colchicine IC50 at 2 uM after 72 hrs by CCK8 relative to colchicine IC50; type: cell-based; in short: as §3
Sequence of ATP-dependent translocase ABCB1 (P08183 whole entry): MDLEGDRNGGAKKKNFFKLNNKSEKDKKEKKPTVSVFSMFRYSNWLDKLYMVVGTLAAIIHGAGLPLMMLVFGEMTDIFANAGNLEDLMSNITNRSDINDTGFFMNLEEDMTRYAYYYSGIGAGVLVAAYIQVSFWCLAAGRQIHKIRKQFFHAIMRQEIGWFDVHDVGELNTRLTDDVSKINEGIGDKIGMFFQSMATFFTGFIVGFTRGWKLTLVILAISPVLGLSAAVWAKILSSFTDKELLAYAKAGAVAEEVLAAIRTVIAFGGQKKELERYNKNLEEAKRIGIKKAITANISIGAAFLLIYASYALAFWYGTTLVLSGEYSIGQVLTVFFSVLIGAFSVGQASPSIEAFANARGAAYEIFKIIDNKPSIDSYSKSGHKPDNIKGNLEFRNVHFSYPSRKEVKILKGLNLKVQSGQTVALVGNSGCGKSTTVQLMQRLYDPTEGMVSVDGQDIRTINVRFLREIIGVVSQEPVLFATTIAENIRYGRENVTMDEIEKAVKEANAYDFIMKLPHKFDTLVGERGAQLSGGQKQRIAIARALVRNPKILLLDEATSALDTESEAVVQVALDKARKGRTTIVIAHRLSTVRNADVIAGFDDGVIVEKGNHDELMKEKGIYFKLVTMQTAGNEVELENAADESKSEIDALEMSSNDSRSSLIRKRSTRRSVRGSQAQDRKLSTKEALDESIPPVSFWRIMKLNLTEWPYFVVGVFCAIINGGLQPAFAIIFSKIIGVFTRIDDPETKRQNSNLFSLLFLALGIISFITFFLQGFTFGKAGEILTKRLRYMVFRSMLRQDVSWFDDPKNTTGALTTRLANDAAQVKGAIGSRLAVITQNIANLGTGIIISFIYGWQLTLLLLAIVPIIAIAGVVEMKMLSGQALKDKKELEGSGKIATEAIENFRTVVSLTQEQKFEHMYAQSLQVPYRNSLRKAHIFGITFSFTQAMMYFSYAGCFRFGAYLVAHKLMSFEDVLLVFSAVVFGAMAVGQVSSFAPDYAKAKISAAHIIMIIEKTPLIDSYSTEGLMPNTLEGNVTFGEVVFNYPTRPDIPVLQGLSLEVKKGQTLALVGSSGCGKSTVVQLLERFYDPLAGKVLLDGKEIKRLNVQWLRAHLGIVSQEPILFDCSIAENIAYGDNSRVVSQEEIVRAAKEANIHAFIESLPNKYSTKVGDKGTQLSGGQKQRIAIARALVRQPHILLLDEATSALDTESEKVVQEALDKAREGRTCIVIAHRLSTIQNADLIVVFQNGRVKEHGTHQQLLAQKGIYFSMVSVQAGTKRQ

HEK293 [8] = assay: Effect on Colchicine-induced cytotoxicity against HEK293 cells assessed as fold change in colchicine IC50 at 1 uM after 72 hrs by CCK8 assay relative to colchicine IC50; type: cell-based; settings: human, hek293, 72 h; in short: as §4
[9] = target: T1, Broad substrate specificity ATP-binding cassette transporter ABCG2; assay: Reversal of ABCG2 (unknown origin)-mediated multidrug resistance in human H460-MX20 cells assessed as fold change in topotecan IC50 at 2 uM after 72 hrs by MTT assay relative to topotecan IC50; type: cell-based; in short: as §2
S1 = assay: Effect on mitoxantrone-induced cytotoxicity against human S1 cells assessed as fold change in mitoxantrone IC50 at 2 uM after 72 hrs by MTT assay relative to mitoxantrone IC50; type: functional; in short: as §1
[10] = target: T1, Broad substrate specificity ATP-binding cassette transporter ABCG2; assay: Inhibition of ABCG2 (unknown origin)-mediated pheophorbide A efflux in H460-MX20 cells incubated for 1 hr by FACScan flow cytometry; type: cell-based
In short: (§5)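 Cells held drug-free 7 days. 3 × 10^5 cells were suspended in IMDM with 5% FCS and loaded with pheophorbide A (ex 395/em 670 nm) for 1 h, with or without LCA (20 μM for single-concentration accumulation) or Ko143 3 μM as reference. Read immediately by flow cytometry. Efflux inhibition was run over a concentration range; mean ± SD of three experiments.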

HEK293 [11] = assay: Effect on topotecan-induced cytotoxicity against HEK293 cells assessed as fold change in topotecan IC50 at 0.5 uM after 72 hrs by CCK8 assay relative to topotecan IC50; type: cell-based; settings: human, hek293, 72 h; in short: as §4
[12] = target: T1, Broad substrate specificity ATP-binding cassette transporter ABCG2; assay: Modulation of ABCG2 (unknown origin) expressed in S1-M1-80 cells assessed as increase in intracellular pheophorbide A accumulation at 20 uM incubated for 1 hr by FACScan flow cytometry; type: cell-based; settings: s1-m1-80, 1 h; in short: as §5
[13] = target: T1, Broad substrate specificity ATP-binding cassette transporter ABCG2; assay: Reversal of ABCG2 (unknown origin)-mediated multidrug resistance in human S1-M1-80 cells assessed as fold-change in topotecan IC50 at 2 uM after 72 hrs by MTT assay relative to topotecan IC50; type: cell-based; settings: s1-m1-80, 72 h
In short: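 MTT readout in S1-M1-80 colon cancer cells (mitoxantrone-selected, held in 80 μM mitoxantrone, then drug-free 7 days before assay). Cells were seeded at 5000/well for 24 h, then given increasing mitoxantrone or topotecan with DMSO or non-toxic modulator for 72 h at 37 °C. IC50 came from fitted dose-response curves (at least three independent experiments). Fold-reversal = IC50 without modulator ÷ IC50 with modulator.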

NCI-H460 [14] = assay: Effect on mitoxantrone-induced cytotoxicity against human H460 cells assessed as fold change in mitoxantrone IC50 at 2 uM after 72 hrs by MTT assay relative to mitoxantrone IC50; type: functional; in short: as §1

- fold change (FC) [4]: 10.1
- fold change (FC) [6]: 3.6
- fold change (FC) [7]: 0.8
- fold change (FC) [9]: 8.9
- inhibition (INH) [10]: Dose-dependent effect
- Activity [12]: Active
- fold change (FC) [13]: 24.7
SMILES: C=CC(C)(C)c1cc(/C=C/C(=O)c2ccc(O)cc2)c(OC)cc1O [LICOAGROCHACONE A]
- fold change (FC) (NCI-H460 [1]): 1.5
- fold change (FC) [2]: 15.5
- Activity [3]: Dose-dependent effect
- IC50 (GES1): > 180 µM
- fold change (FC) (HEK293 [5]): 1
- fold change (FC) (HEK293 [8]): 1.1
- fold change (FC) (S1): 1.1
- fold change (FC) (HEK293 [11]): 0.9
- fold change (FC) (NCI-H460 [14]): 1.1
